A short description of data set [1]: Inhibition of human cPLA2-alpha assessed as cleavage of 7-hydroxycoumarinyl-gamma-linolenate. Summed up:
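Substrate 90 µM GLU with 120 µM DTPC. Compounds in DMSO tested in duplicate. Fluorescence (ex 355/em 460 nm) read every 4 min for 84 min; inhibition from slope. IC50 averaged from at least two independent runs.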

Data set [2] can be described thus: Inhibition of cPLA2-alpha in Sprague-Dawley rat whole blood assay in presence of A23187. It counts as tissue-based. Summed up: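 Heparinized blood from male Sprague-Dawley rats, taken by cardiac puncture. Preincubated 15 min at 37 °C with compound in DMSO, then stimulated 10 min at 37 °C with 5 µM A23187 (final). Stopped with 20 mM EDTA; plasma precipitated with cold methanol at −80 °C. TXB2 measured by immunoassay; IC50 values averaged from at least two independent runs.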

Data set [3] in a line: Clearance in Sprague-Dawley rat at 2 mg/kg, iv. It is filed as ADME, organism-based. The conditions noted are these: in vivo. Set-up: dose 2 mg/kg, route intravenous. The method in brief:
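Male Sprague-Dawley rats, 200–300 g, n = 3, given a single 2 mg/kg tail-vein bolus in 50% PEG-400/50% DMSO. Blood drawn via jugular cannula over 24 h and plasma acidified with HCl. Plasma levels measured by LC/MS/MS after acetonitrile precipitation with internal standard; quantitation limit 5 ng/mL. Clearance from non-compartmental analysis.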

Data set [4] in a line: Oral bioavailability in Sprague-Dawley rat at 5 mg/kg administered through MC/TW formulation. It is filed as ADME, organism-based. Conditions: in vivo. The method in brief: (§1)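 Overnight-fasted male Sprague-Dawley rats (n = 3) gavaged in MC/TW or Phosal vehicle; compound at 37.5 mg/mL, diluted with water, dosed at 4 mL/kg. Jugular blood taken over 24 h; plasma analysed by LC/MS/MS. F calculated as the dose-normalized oral/iv AUC ratio, iv reference 2 mg/kg.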

Data set [5] is described as follows: Oral bioavailability in Sprague-Dawley rat at 10 mg/kg administered through Phosal formulation. It is filed as ADME, organism-based. Conditions: in vivo.
Data set [6] in a line: Oral bioavailability in Sprague-Dawley rat at 25 mg/kg administered through MC/TW formulation. It counts as ADME, organism-based. Conditions: in vivo. Summed up: as §1
Data set [7] in a line: Oral bioavailability in Beagle dog at 50 mg/kg administered through Phosal formulation. It is filed as ADME, organism-based, Canis lupus familiaris. Conditions: in vivo. The method in brief:
(§2)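 Fasted male Beagle dogs (n = 3) dosed orally in MC/TW or Phosal formulation, volume 4 or 6 mL/kg. Saphenous plasma collected over 24 h and measured by LC/MS/MS. F calculated as the dose-normalized oral/iv AUC ratio against 2 mg/kg iv.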

A short description of data set [8]: Oral bioavailability in Beagle dog at 50 mg/kg administered through MC/TW formulation. It counts as ADME, organism-based, Canis lupus familiaris. The conditions noted are these: in vivo. The method in brief: as §2
Data set [9] in a line: Oral bioavailability in Sprague-Dawley rat at 25 mg/kg administered through Phosal formulation. It counts as ADME, organism-based. Conditions: in vivo. Summed up: as §1
Data set [10] in a line: Clearance in Beagle dog at 2 mg/kg, iv. More on the design: dose 2 mg/kg, route intravenous. Conditions: in vivo. It counts as ADME, organism-based, Canis lupus familiaris. The method in brief: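 Male Beagle dogs, 8.5–13.0 kg, n = 3, fasted overnight, given 2 mg/kg iv in 20% DMSO/80% PEG-200. Saphenous blood sampled over 24 h and plasma acidified to about pH 4. Analysed by LC/MS/MS with internal standard. Clearance by non-compartmental methods.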

A word on the IC50: it is the midpoint of a concentration-inhibition curve. As usually defined, the clearance is a measure of how efficiently the substance is removed, as volume per time. The bioavailability is the share of a dose that reaches the circulation, judged against a reference dose that is usually intravenous. A low value points to little systemic uptake. Turning to `O=C(O)c1ccc(CCCc2c(CCNS(=O)(=O)Cc3ccccc3)n(C(c3ccccc3)c3ccccc3)c3ccc(Cl)cc23)cc1`, the IC50 in data set [1] worked out at 40 nM; in data set [2], 80 nM. In data set [3], this molecule came in with a clearance of 13 mL/min/kg. The bioavailability in [4] amounted to 3.8%; in data set [5], 7.2%.
Turning to `O=C(O)c1ccc(OCCc2c(CCNS(=O)(=O)c3c(F)cccc3C(F)(F)F)n(C(c3ccccc3)c3ccccc3)c3ccc(Cl)cc23)cc1`, the results for the IC50 in data set [1] and in data set [2] were 180 nM and 150 nM, respectively. This molecule yielded a clearance in data set [3] of 15.3 mL/min/kg. The bioavailability in [6] came to 3%.
Take `O=C(O)c1ccc(OCCc2c(CCNS(=O)(=O)c3ccccc3Br)n(C(c3ccccc3)c3ccccc3)c3ccc(Cl)cc23)cc1`: the figures for the IC50 in data set [1] and in data set [2] were 520 nM and 320 nM, respectively. In data set [3], this molecule yielded a clearance of 3.1 mL/min/kg. The molecule further gave a bioavailability in [6] of less than 0.2%.
For `O=C(O)c1ccc(OCCc2c(CCNS(=O)(=O)c3ccccc3Cl)n(C(c3ccccc3)c3ccccc3)c3ccc(Cl)cc23)cc1`, in that order: 400 nM, 550 nM, 31 mL/min/kg and 39%.
In the case of `O=C(O)c1ccc(CCCc2c(CCNS(=O)(=O)c3ccccc3OC(F)(F)F)n(C(c3ccccc3)c3ccccc3)c3ccc(Cl)cc23)cc1`, the half-inhibitory concentration (IC50) in data set [1] came out at 100 nM; in data set [2] it was 200 nM. This molecule registered a clearance in [3] of 5.2 mL/min/kg. This molecule displayed a bioavailability in data set [6] of 4.6%.
Turning to `COc1ccccc1S(=O)(=O)NCCc1c(CCOc2ccc(C(=O)O)cc2)c2cc(Cl)ccc2n1C(c1ccccc1)c1ccccc1`, the IC50 stood at 180 nM in data set [1] and 60 nM in data set [2]. Moreover, the clearance in data set [3] was determined as 18.6 mL/min/kg. The bioavailability in data set [6] is less than 0.1%.
On to `Cc1cccc(C)c1CS(=O)(=O)NCCc1c(CCCc2ccc(C(=O)O)cc2)c2cc(Cl)ccc2n1C(c1ccccc1)c1ccccc1`, for which the bioavailability turned out to be 1.5% in data set [7], 0.08% in data set [8], 3.5% in data set [9] and 1% in [6]. Moreover, the figures for the IC50 in [1] and in [2] were 14 nM and 30 nM, respectively. Also, the figures for the clearance in [10] and in data set [3] were 0.6 mL/min/kg and 4 mL/min/kg, respectively.
For the molecule `O=C(O)c1ccc(CCCc2c(CCNS(=O)(=O)c3ccccc3Br)n(C(c3ccccc3)c3ccccc3)c3ccc(Cl)cc23)cc1`, the IC50 stood at 100 nM in data set [1] and 120 nM in data set [2]. The clearance in data set [3] worked out at 6.5 mL/min/kg. In addition, the bioavailability in [6] amounted to 1.9%.
Take `O=C(O)c1ccc(OCCc2c(CCNS(=O)(=O)c3ccccc3F)n(C(c3ccccc3)c3ccccc3)c3ccc(Cl)cc23)cc1`: the IC50 in [1] was determined as 600 nM; in data set [2], 150 nM. Moreover, the clearance in data set [3] came to 28 mL/min/kg. In [6], this molecule showed a bioavailability of 6%.
With `O=C(O)c1ccc(OCCc2c(CCNS(=O)(=O)Cc3ccccc3)n(C(c3ccccc3)c3ccccc3)c3ccc(Cl)cc23)cc1`, the half-inhibitory concentration (IC50) in data set [1] is 110 nM; in data set [2], 120 nM. The molecule also registered a bioavailability in [6] of 3.9%.
In the case of `O=C(O)c1ccc(OCCc2c(CCNS(=O)(=O)Cc3ccc(Cl)c(Cl)c3)n(C(c3ccccc3)c3ccccc3)c3ccc(Cl)cc23)cc1` [ECOPLADIB], the IC50 in [2] is 160 nM. In data set [6], this molecule came in with a bioavailability of 6%.
Turning to `Cc1cccc(C)c1S(=O)(=O)NCCc1c(CCCc2ccc(C(=O)O)cc2)c2cc(Cl)ccc2n1C(c1ccccc1)c1ccccc1`, the IC50 in [1] turned out to be 47 nM; in data set [2], 75 nM. Further, in [3], the clearance was 10.5 mL/min/kg. Moreover, the bioavailability in data set [6] came to 1.3%.
As for `O=C(O)c1ccc(OCCc2c(CCNS(=O)(=O)c3ccccc3OC(F)(F)F)n(C(c3ccccc3)c3ccccc3)c3ccc(Cl)cc23)cc1`, the IC50 amounted to 350 nM in data set [1] and 360 nM in [2]. In data set [3], this molecule registered a clearance of 12.4 mL/min/kg. Moreover, in data set [6], the bioavailability worked out at 15.4%.
With `O=C(O)c1ccc(CCCc2c(CCNS(=O)(=O)c3ccccc3F)n(C(c3ccccc3)c3ccccc3)c3ccc(Cl)cc23)cc1`, the IC50 came to 190 nM in data set [1] and 220 nM in data set [2]. In [3], this molecule showed a clearance of 8.8 mL/min/kg. In data set [6], this molecule had a bioavailability of 4%.
As for `COc1ccccc1S(=O)(=O)NCCc1c(CCCc2ccc(C(=O)O)cc2)c2cc(Cl)ccc2n1C(c1ccccc1)c1ccccc1`, the figures for the IC50 in data set [1] and in [2] were 100 nM and 200 nM, respectively. The same molecule registered a clearance in [3] of 10.7 mL/min/kg. In data set [6], the bioavailability was found to be 7.8%.
Consider `Cc1ccccc1S(=O)(=O)NCCc1c(CCOc2ccc(C(=O)O)cc2)c2cc(Cl)ccc2n1C(c1ccccc1)c1ccccc1`, for which the IC50 in data set [1] is 340 nM; in [2], 160 nM. In [3], this molecule displayed a clearance of 61 mL/min/kg.
As for `O=C(O)c1ccc(OCCc2c(CCNS(=O)(=O)c3cccc(-c4ccccc4)c3)n(C(c3ccccc3)c3ccccc3)c3ccc(Cl)cc23)cc1`, the concentration for half-maximal inhibition (IC50) in data set [1] came out at 570 nM; in data set [2], 600 nM.
On to `O=C(O)c1ccc(OCCc2c(CCNS(=O)(=O)c3ccccc3)n(C(c3ccccc3)c3ccccc3)c3ccc(Cl)cc23)cc1`, for which the IC50 in [1] came out at 3000 nM; in data set [2] it was 1000 nM. In data set [3], this molecule returned a clearance of 73 mL/min/kg.
On to `O=C(O)c1ccc(CCCc2c(CCNS(=O)(=O)Cc3ccc(Cl)c(Cl)c3)n(C(c3ccccc3)c3ccccc3)c3ccc(Cl)cc23)cc1` [EFIPLADIB], for which the figures for the half-maximal inhibitory concentration (IC50) in [1] and in data set [2] were 40 nM and 70 nM, respectively. Moreover, the bioavailability in data set [9] worked out at 6%; in [6], 1%.
For `Cc1cccc(C)c1S(=O)(=O)NCCc1c(CCOc2ccc(C(=O)O)cc2)c2cc(Cl)ccc2n1C(c1ccccc1)c1ccccc1`, the IC50 came out at 100 nM in [1] and 95 nM in [2]. The clearance in data set [3] is 6.1 mL/min/kg. In data set [6], this molecule had a bioavailability of 6%.
For `O=C(O)c1ccc(OCCc2c(CCNS(=O)(=O)c3c(Cl)cccc3Cl)n(C(c3ccccc3)c3ccccc3)c3ccc(Cl)cc23)cc1`, the IC50 in data set [1] stood at 260 nM; in [2] it was 210 nM. Moreover, in data set [3], the clearance is 16.3 mL/min/kg. This molecule had a bioavailability in data set [6] of 2.9%.
Regarding `O=C(O)c1ccc(CCCc2c(CCNS(=O)(=O)c3ccccc3-c3ccccc3)n(C(c3ccccc3)c3ccccc3)c3ccc(Cl)cc23)cc1`, the half-maximal inhibitory concentration (IC50) in data set [1] was determined as 40 nM; in data set [2] it was 60 nM. Also, the clearance in data set [3] was 2.3 mL/min/kg. The same molecule yielded a bioavailability in [6] of 0.4%.
Take `O=C(O)c1ccc(CCCc2c(CCNS(=O)(=O)c3ccccc3Cl)n(C(c3ccccc3)c3ccccc3)c3ccc(Cl)cc23)cc1`: the results for the IC50 in [1] and in [2] were 100 nM and 200 nM, respectively. Besides, the clearance in data set [3] was 9.4 mL/min/kg. For the same molecule, the bioavailability in [6] came to 13.7%.
For `O=C(O)c1ccc(OCCc2c(CCNS(=O)(=O)c3ccccc3-c3ccccc3)n(C(c3ccccc3)c3ccccc3)c3ccc(Cl)cc23)cc1` the same measures were 110 nM, 150 nM, 4.5 mL/min/kg and less than 0.1%.
As for `O=C(O)c1ccc(CCCc2c(CCNS(=O)(=O)c3cccc(-c4ccccc4)c3)n(C(c3ccccc3)c3ccccc3)c3ccc(Cl)cc23)cc1`, the IC50 was 180 nM in data set [1] and 220 nM in data set [2].
Take `Cc1ccccc1S(=O)(=O)NCCc1c(CCCc2ccc(C(=O)O)cc2)c2cc(Cl)ccc2n1C(c1ccccc1)c1ccccc1`: the concentration for half-maximal inhibition (IC50) in data set [1] was found to be 90 nM; in data set [2], 95 nM. For the same molecule, in data set [3], the clearance was found to be 10.3 mL/min/kg. The same molecule showed a bioavailability in [6] of 8.6%.
As to `O=C(O)c1ccc(CCCc2c(CCNS(=O)(=O)c3c(Cl)cccc3Cl)n(C(c3ccccc3)c3ccccc3)c3ccc(Cl)cc23)cc1`, the IC50 in data set [1] was found to be 60 nM; in data set [2] it was 100 nM. Further, the clearance in data set [3] was found to be 8.5 mL/min/kg. The molecule further had a bioavailability in data set [6] of 3.8%.
